Measurements: publication PMC2906776 (Bioorganic & medicinal chemistry, 2009)

Key:
[1] = tested on: ER(+) Ishikawa cells; test: Induction of alkaline phosphatase in Ishikawa cells; type: cell-based, human
[2] = type: in vitro ADME, human; details: four days
[3] = tested on: T47D/neo cells; test: ERE activation, luciferase reporter in T47D/neo cells; type: cell-based, human; details: read-out: EC50 ERE-luciferase activation, classical ER-dependent
Method in brief: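 T47D:A18/neo stable transfectants were grown in RPMI 1640 with 10% FBS and G418 (500 µg/mL), then held 3 days in phenol red-free, E2-depleted RPMI with G418. 8 × 10^6 cells were electroporated with ERE-tk-Luc (5 µg) plus pCMVβ β-gal (1 µg). The next day, test compound (10^-9–10^-7 mol/L), E2 (10^-9 mol/L) or ethanol vehicle was added for 18 h. Luciferase luminescence was normalized to β-gal.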

[4] = tested on: MCF-7 cells; details: cited from earlier work

## NC[C@H]1O[C@@H]2O[C@H]3[C@H](O)[C@@H](O)[C@@H](O[C@H]4[C@H](O)[C@@H](O)[C@@H](O[C@H]5[C@H](O)[C@@H](O)[C@@H](O[C@H]6[C@H](O)[C@@H](O)[C@@H](O[C@H]7[C@H](O)[C@@H](O)[C@@H](O[C@H]8[C@H](O)[C@@H](O)[C@@H](O[C@H]1[C@H](O)[C@H]2O)O[C@@H]8CN)O[C@@H]7CN)O[C@@H]6CN)O[C@@H]5CN)O[C@@H]4CN)O[C@@H]3CN [ACD, Per-6-amino-6-deoxy-β-cyclodextrin]
[1]
  Estrogenic activity, result in words: inactive

## [N-]=[N+]=NC[C@H]1O[C@@H]2O[C@H]3[C@H](O)[C@@H](O)[C@@H](O[C@H]4[C@H](O)[C@@H](O)[C@@H](O[C@H]5[C@H](O)[C@@H](O)[C@@H](O[C@H]6[C@H](O)[C@@H](O)[C@@H](O[C@H]7[C@H](O)[C@@H](O)[C@@H](O[C@H]8[C@H](O)[C@@H](O)[C@@H](O[C@H]1[C@H](O)[C@H]2O)O[C@@H]8CN=[N+]=[N-])O[C@@H]7CN=[N+]=[N-])O[C@@H]6CN=[N+]=[N-])O[C@@H]5C/N=[NH+]\[NH-])O[C@@H]4CN=[N+]=[N-])O[C@@H]3CN=[N+]=[N-] [Compound 2, Per-6-azido-6-deoxy-β-cyclodextrin]
[1]
  Estrogenic activity, result in words: inactive

## Per-6-(estradiol-17-(1H-1,2,3-triazol-4-yl))-6-deoxy-β-cyclodextrin [Compound 7EqCD]
[2]; 7EqCD 10 nM, Ishikawa cells
  Free EE2 in cell supernatant: < 50 pM
[2]; Ishikawa cell culture
  Free estrogen (EE2 or E2) in cell supernatant, result in words: EE2 was not observed above detection limits
[3]
  EC50: > 100 nM

## 17-beta estradiol [Compound E2]
[4]
  Potency of E2 relative to the E2–dendrimer conjugate: 3–4 orders of magnitude
